# The RNAGym collection of RNA variant scans (doi:10.1038/s41586-018-0170-7)
# B1: tRNA (parent)
# chain: GUUCCGUUGGCGUAAUGGUAACGCGUCUCCCUCCUAAGGAGAAGACUGCGGGUUCGAGUCCCGUACGGAACG
# Variants of: B1
# Test: yeast fitness, log relative to wild type (ln ratio); higher = fitter; tRNA-Arg(CCU), competitive growth, 37 C, 1 M NaCl
# In short: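 A combinatorial tRNA-Arg(CCU) variant library was carried on a HIS3 centromeric plasmid in BY4742 lacking the chromosomal gene, from two independent transformations. Pools grew 4 generations in SC-HIS at 30 °C, then ~6.5 generations (~26.5 h) in SC-HIS 1M NaCl at 37 °C, with three outputs per input. Variants were counted by 125 bp paired-end Illumina sequencing. Fitness is ln of each genotype's generations (OD-scaled log2 output/input frequency, inverse-variance weighted across replicates) over the wild-type's.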
row,Variant,yeast fitness (ln)
1,G1A U2C C27U A43C C46U C66U A69G A70G C71U,-0.2
2,G1A U2G C27U A43C C66U,-0.123
3,U2G G6A C27U C66U A70U,-0.0165
4,G1A G6U A43C C66A A69G A70U C71U,-0.344
5,G1A U2G G6A C46U A69G A70G,-0.251
6,U2G G6A C27U A43C C46U C66A A70U C71U,-0.331
7,U2G G6A C66U A70U,0.001
8,C27U A43C C46U C66A A69G A70U,-0.156
9,C27U A43C C46U C66A A69G A70G,-0.0756
10,G1A U2G A43C C71U,-0.129
11,C27U C46U A70G C71U,-0.256
12,G1A U2C G6U A69G A70U,-0.152
13,G1A U2C C27U C46U C66U A69G A70U,-0.184
14,G6U C46U C66U C71U,-0.183
15,G1A C66U A69G A70G,-0.176
16,G1A G6A C27U A43C A69G A70U C71U,-0.684
17,G6A A43C C66A A70G,-0.154
18,C27U A43C C66A A70U,-0.0654
19,U2C C27U A43C C46U C66U A69G A70U,-0.259
20,U2C G6A C46U A69G A70G C71U,-0.145
21,G1A U2C G6A A69G A70G C71U,-0.187
22,U2G G6A C27U A43C C46U C66A,-0.189
23,U2C G6U C46U,-0.0289
24,U2G G6A C27U A43C C46U C66A A70G,-0.132

row,Variant,yeast fitness (ln)
1,U2C C27U C66A A69G A70U,-0.119
2,U2C C66A C71U,-0.0382
3,U2G A43C C66A A69G A70G,-0.162
4,G1A U2C C27U C66U A69G A70U C71U,-0.54
5,C71U,-0.00399
6,U2C G6U C27U C66U A69G A70G C71U,-0.288
7,U2C C27U C46U A70U C71U,-0.09
8,G1A U2G A43C C46U C66A A70G C71U,-0.187
9,U2C A43C C46U C66A A70G C71U,-0.0245
10,G6U C27U A43C C46U C66U A69G C71U,-0.432
11,G1A U2C C27U A43C C66A A70U C71U,-0.331
12,G6U C27U C66U A69G C71U,-0.377
13,C27U C66A,-0.0595
14,G1A U2G G6U C27U C46U A70G C71U,-0.368
15,G1A G6A C27U C66U A70G,-0.187
16,G1A U2C G6U C27U A43C C46U C66U A70U C71U,-0.315
17,U2G G6U C46U C66A A70U C71U,-0.0156
18,G1A U2G G6U A43C C46U A70G,-0.235
19,G1A U2G G6A C27U C46U C71U,-0.182
20,U2G C66U A69G A70U,-0.285
21,U2C G6A C27U A43C A69G C71U,-0.29
22,G1A G6A A43C C46U A70U C71U,-0.191
23,G1A G6A C27U A43C C46U C66A A70U C71U,-0.209
24,U2G C27U C46U C66A A70U,-0.143

row,Variant,yeast fitness (ln)
1,G6U C27U C46U A69G,-0.15
2,G1A U2G C27U C46U C66U A70G,-0.167
3,C66A A70G,-0.0114
4,A43C A69G A70G,-0.0594
5,U2C G6U A69G C71U,-0.0844
6,U2C C71U,-0.101
7,G1A U2G G6A C27U A43C C46U C66U A70G C71U,-0.286
8,U2G G6U C46U C66A A69G A70G,-0.13
9,G1A U2C G6U C27U A43C C46U C66U A69G A70U,-0.472
10,U2C C27U A43C C71U,-0.0796
11,U2G G6A C27U A43C C46U C71U,-0.134
12,U2G G6U C27U A43C A70U,-0.207
13,G1A U2G G6A C27U A43C C46U C66U A69G A70U C71U,-0.384
14,G1A C27U A43C C46U C66U A70U,-0.173
15,G1A C27U A43C C46U C66U A70G,-0.226
16,G1A G6U C27U A43C C66U A70U C71U,-0.391
17,U2C G6A C27U A43C C46U C66U A69G C71U,-0.281
18,G6U C27U A43C A69G A70U,-0.391
19,G1A U2C C27U A43C A69G A70U,-0.307
20,G1A G6U C27U C46U C66U A69G A70G,-0.28
21,U2G G6A C46U C66A A69G A70U C71U,-0.382
22,G1A G6A C27U A43C C46U C66U A70U C71U,-0.413
23,G6U C27U C46U C66U C71U,-0.359
24,U2G C27U C46U C66U A69G A70G C71U,-0.245

row,Variant,yeast fitness (ln)
1,U2C G6A C27U C46U A69G C71U,-0.172
2,U2G C27U A70U,-0.0184
3,U2G G6U A43C C46U,-0.106
4,G1A U2G G6U C27U A43C C46U C66A A69G A70G C71U,-0.337
5,G1A U2G A43C C46U C66U A69G A70G,-0.254
6,G1A C27U A69G A70U C71U,-0.421
7,U2G G6U C27U A43C C46U C66A A69G A70U,-0.357
8,G1A U2G G6U C27U A70U C71U,-0.305
9,G1A U2G G6U C27U A43C C66A,-0.171
10,U2G G6U C27U C66U A69G A70G,-0.375
11,U2C G6U A43C A70U,-0.118
12,U2C G6U C66U A69G A70G,-0.103
13,G1A U2G G6U C27U A43C C46U C66U,-0.434
14,U2C G6U A43C C46U C66A A70U C71U,-0.153
15,G6U C27U A43C C46U C66U A69G A70U C71U,-0.535
16,G6A A69G A70G,-0.0849
17,G6U C66A A70G,-0.0102
18,U2G G6A C66A A70G,-0.0981
19,G1A U2C C27U A43C C46U,-0.0167
20,G1A G6U C27U A43C C46U C66A A70U C71U,-0.325
21,U2G G6U C27U A43C C46U C66U C71U,-0.356
22,G1A G6A A43C C66U A70U,-0.374
23,G1A U2C G6U A43C A70G C71U,-0.198
24,G1A C66U A69G C71U,-0.515

row,Variant,yeast fitness (ln)
1,U2C G6U C27U A69G A70U,-0.111
2,U2C G6U C27U A69G A70G,-0.191
3,U2C G6A A43C C46U A69G A70G C71U,-0.101
4,G1A G6U A43C C46U A69G A70G C71U,-0.321
5,G1A U2G A43C C46U A69G,-0.0712
6,U2G A43C C66U A70U,-0.268
7,U2C G6A C27U C46U A69G A70G,-0.236
8,G6U A43C C46U C66U A69G A70G C71U,-0.325
9,U2C G6A A69G A70G C71U,-0.394
10,U2G G6U A43C C46U C71U,-0.198
11,G1A G6A C27U A43C A69G A70G,-0.0719
12,G1A U2C C46U C71U,-0.0165
13,G1A U2G G6U C66A C71U,-0.193
14,G6A C27U A43C C46U C66U A69G A70U,-0.306
15,G1A U2C C27U A43C A69G C71U,-0.173
16,G1A U2C A43C C46U C66U A70U,-0.132
17,G1A U2G G6A C27U A43C C46U A69G A70G C71U,-0.424
18,G1A U2G G6U C46U C66U C71U,-0.257
19,U2C G6U A43C C46U C66U A69G A70G C71U,-0.169
20,G1A U2G G6U C27U A70G C71U,-0.326
21,U2C G6U C46U A69G A70G,-0.0922
22,U2G G6A C27U A43C C46U C66A A70G C71U,-0.19
23,G1A U2G C27U C46U A69G A70U C71U,-0.18
24,G1A U2G A70G C71U,-0.212

row,Variant,yeast fitness (ln)
1,U2C C27U A43C A69G A70G,-0.0551
2,U2C G6U A70U,-0.0726
3,G1A U2C A43C C46U A69G A70G C71U,-0.00408
4,G1A U2C G6U C27U A43C C66A A70G C71U,-0.0539
5,G1A U2G G6U A43C C66A A69G A70G C71U,-0.412
6,G1A U2C A70G C71U,-0.0141
7,U2G G6U A43C C46U A69G A70U,-0.194
8,G1A U2C G6A C66U A69G A70G C71U,-0.0247
9,G1A G6U C27U A43C A70U,-0.331
10,U2G G6U C27U A43C C46U C66U A69G,-0.317
11,U2G G6A C46U C66U A69G A70G C71U,-0.188
12,G6U C27U C46U A70U,-0.167
13,U2G G6U C66A A69G A70G C71U,-0.158
14,G1A G6U C27U C46U C66U,-0.313
15,G1A C46U C66U A69G,-0.202
16,G1A U2C C46U A70G C71U,0.000912
17,G1A C46U A69G A70U C71U,-0.359
18,G1A U2G C27U A43C C46U A69G,-0.212
19,G1A U2G G6U C46U C66U A70U,-0.184
20,C27U A43C C46U C66A A69G C71U,-0.317
21,U2G G6A C27U C66A A70G C71U,-0.149
22,U2G G6U A43C C71U,-0.17
23,G1A U2G C27U A43C C46U C66U A69G A70U,-0.462
24,U2C C66U A70G C71U,-0.0234

row,Variant,yeast fitness (ln)
1,G1A U2C A43C C46U A69G C71U,-0.175
2,U2C G6A A43C C46U C66U A69G A70U C71U,-0.319
3,G1A G6U A43C C46U C66A C71U,-0.0191
4,U2C C46U C66U,-0.171
5,G1A U2C A69G A70U C71U,-0.321
6,G6U C46U C66U A69G,-0.376
7,G1A U2C G6U A43C C46U C66A A70U C71U,-0.425
8,G1A G6U A43C C46U C66U A70G,-0.261
9,U2G G6U C46U C66A A69G C71U,-0.185
10,G1A U2C G6A A69G A70U C71U,-0.281
11,C46U A70G C71U,-0.0663
12,G1A G6A A43C A69G C71U,-0.335
13,G1A U2G C27U A43C C46U C66A A70U,-0.175
14,G1A U2G A43C,-0.0767
15,U2C G6U C27U A43C C71U,-0.23
16,G1A A43C C46U A70U,-0.0611
17,G1A C27U C66U A70U,-0.152
18,U2G A43C C71U,-0.102
19,U2C G6A C46U C66A A70G C71U,-0.142
20,A43C C46U,0.00767
21,G1A U2C G6A A43C C46U C66U C71U,-0.246
22,C46U C66U A69G A70U C71U,-0.332
23,G6U A43C A69G A70U C71U,-0.447
